Phagocyt inh: inhibitors of macrophage phagocytosis | J774A.1 macrophage IgG-bead phagocytosis, imaging | inhibition, % at 5 µM | actives 0.07% (n = 110,000) | AID 1029;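 active = inhibition above the mean of the plate negative controls plus 5 SD, cut at about 13% in these data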;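 note: phagocytic index as fraction of beads internalized from green versus red external bead signal; plate controls were DMSO negative control for no effect and cytochalasin-D positive control for full effect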
DAT uptake mod: human DAT dopamine uptake with cocaine, either direction; Q01959; LLC-PK1 hDAT cells, [14C]-dopamine uptake with cocaine IC80; actives deviate in either direction; B-score at 10 µM; actives 1.3% (n = 110,000); AID 449768;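 active = Z score or B-score, a plate-position-corrected score, falls beyond the plate's 99.7% confidence bounds, in either direction; inactive = both scores lie inside the 99.7% bounds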;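 note: scored against the spread of the other compound wells on the same plate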
Pyk2 oligo antag: blocks oligomerization of human Pyk2 in cells. Q14289. Q293 cells, Pyk2 FERM NanoBiT luminescence; hits give low values. z-score (the deposit names both 25 µM and 10 µM). actives 0.83% (n = 99,000). AID 1347419;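 active = Z-score of -3 or lower, scaled per plate to the spread of control and sample wells; inactive = z-score above -3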;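 note: negative z-score means lost luminescence so less FERM oligomerization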
Cav3 T inh: inhibitors of human Cav3.2 T-type calcium channel; O95180; Cav3.2-expressing cells, Fluo-4 calcium fluorescence FDSS; hits give low values; B-score at 10 µM; actives 4% (n = 100,000); AID 449739;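 active = single-dose well whose peak fluorescence ratio is a statistical outlier from its plate by either plate-standardised score or position-corrected B-score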
HIV Rev-RRE inh: HIV Rev-RRE protein-RNA interaction inhibition; P05866; Rev peptide-RRE RNA binding, FRET; inhibition, % at 8 µM; actives 0.79% (n = 97,000); AID 704;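 active = inhibition above the screen-wide mean plus 3 SD, cut at about 35% in these data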;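 note: 0% = median DMSO wells and 100% = median Neomycin B control wells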
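System: Cy5-labelled duplex RRE RNA binding fluorescein-labelled HIV Rev peptide; Signal: fluorescein-to-Cy5 FRET, 480 nm excitation; Also added: labelled Rev peptide; Compound: one concentration, 8 µM nominal; Buffer or medium: HEPES pH 7.5 salt buffer with EDTA; Read-out: % inhibition of FRET ratio versus controls; Schedule: 5 min preincubation and 15 min binding, 25 °C.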
Measles CPE: protection of cells from measles virus; protection (pct of control), % at 4 µM; actives 1.5% (n = 140,000); Measles virus-infected cells, CPE protection, absorbance; in the data active = protection mostly above about 24%, no sharp cut-off; inactive = mostly below about 26%
* marks the source's active call; other numbers are inactive results; x = no result shown; [ ] = another dose, or the depositor's remark. The list is not random: actives were taken first. Their share in the collection is about 5.9%.

SMILES | Phagocyt inh | DAT uptake mod | Pyk2 oligo antag | Cav3 T inh | HIV Rev-RRE inh | Measles CPE
COc1cc(Cl)c(C)cc1NC(=O)CSc1nnc(-c2ccccn2)n1Cc1ccco1 | 0 | 0.38 | -2.4 | -7.3* | 8 | 24
O=C(O)CC(NC(=O)c1sc2ccccc2c1Cl)c1ccc(F)cc1 (stereo not given) | x | x | x | x | x | 3
CCOc1cc(C(=O)OCC(=O)Nc2ncc(Cl)c(C)c2Cl)ccc1OCC(=O)N1CCOCC1 | -7 | x | x | x | x | 6
C=CCCCCCCCCc1nc(=S)[nH][nH]1 | -1 | 0.039 | 0.25 | -5.2* | 0 | 16
O=C(N/N=C/c1ccc(Cl)cc1)Nc1ccccc1 | x | 0.38 | 0.6 | -6.5* | 9 | 0
CCCNS(=O)(=O)c1ccc(CCC(=O)Nc2cc(Cl)ccc2Oc2ccccc2)cc1 | x | 1.6 | 0.28 | -7* | 1 | 2
O=C(COc1ccc(C(F)(F)F)cc1[N+](=O)[O-])Nc1cccc(C(F)(F)F)c1 | x | x | x | x | x | 50*
Nc1cc(C(F)(F)F)cc2c1SCC(=O)N2 | -7 | x | x | x | x | 4
O=C(Nc1cccc(F)c1)c1cccnc1N1CCOCC1 | 0 | -0.14 | 0.53 | -0.16 | 3 | 24*
COc1ccc(CNCC(O)(c2ccc(Cl)cc2)c2ccc(Cl)cc2)cc1OC | 0 | 2 | -0.5 | -1.2 | 63* | 4
CSc1c(CC(=O)Nc2ccccc2C(F)(F)F)n(Cc2ccccc2)c2ccccc12 | -8 | x | x | x | x | 7
CCc1nnc(NC(=O)c2cc(S(=O)(=O)N(CC)CC)ccc2Cl)s1 | -2 | -0.9 | 0.57 | 0.48 | 6 | 9
O=C1CC2CS(=O)(=O)CC2N1c1ccc(Cl)cc1Cl (stereo not given) | x | -0.13 | -0.39 | 0.74 | -2 | 16
COC(=O)c1sc(N2C(=O)C(O)=C(C(=O)c3ccc(C)o3)C2c2ccc(F)cc2)nc1C (stereo not given) | 0 | 1.4 | -1.2 | -4.9* | 34 | 11
O=C1CC(SC(=NCc2ccc3c(c2)OCO3)Nc2ccccc2)C(=O)N1c1ccccc1 (stereo not given) | -1 | -0.43 | -0.08 | 0.052 | 6 | 11
COc1ccc(-n2ncc(S(=O)(=O)c3ccccc3)c2-c2ccc(Cl)cc2)cc1 | 0 | 2.1 | -3.3* | -6.7* | 10 | 3
C[N+]1([O-])[C@@H]2Cc3cc4c(cc3[C@@H]1Cc1cc3c(cc12)OCO3)OCO4 (stereo not given in full) | x | -0.81 | x | 0.8 | x | x
CN(CC(=O)O)S(=O)(=O)c1cc(Cl)ccc1Cl | 0 | -0.74 | 0.37 | 0.37 | 3 | 5
Cc1ccc(C)c(S(=O)(=O)NCc2ccc(C(=O)N3CCN(C)CC3)cc2)c1 | -2 | -1.2 | -0.11 | 0.6 | 7 | 15
O/N=C(\c1ccc(Cl)cc1Cl)c1ncc(C(F)(F)F)cc1Cl | 2 | 0.048 | -1.3 | -6.8* | 21 | 3
COc1ccc(CN(C(=O)CN2C(=O)C(C)Oc3ccccc32)C2CCCC2)c(OC)c1 (stereo not given) | -2 | -0.025 | -2.5 | -4.4* | 1 | 14
CCN(C(=O)CSc1ncccc1C(=O)OC(C)C)c1cccc(C)c1 | 0 | 1.4 | -0.78 | -5.6* | 6 | -1
CC(C)CCNC(=O)C(c1ccco1)N(CC1CCCO1)C(=O)Cn1nnc2ccccc21 (stereo not given) | x | -0.0021 | 0.2 | 0.4 | 0 | 37
CCN(c1ccccc1)S(=O)(=O)c1ccc(OCc2c(C)noc2C)cc1 | 0 | 0.5 | 0.29 | -4.4* | 8 | 11
Cc1sc2nc(CN(Cc3ccccc3)C(=O)NC3CCCCC3)[nH]c(=O)c2c1C | x | 0.31 | -3* | -2.3 | 8 | x
SMILES | Phagocyt inh | DAT uptake mod | Pyk2 oligo antag | Cav3 T inh | HIV Rev-RRE inh | Measles CPE
COC(=O)[C@@H]1C[C@H]1[C@@H](NC(=O)c1cc(C)on1)c1ccccc1 | x | 0.13 | x | 0.37 | x | x
O=C(c1ccc(CS(=O)(=O)c2cccc(C(F)(F)F)c2)o1)N1CCN(c2ccccn2)CC1 | 2 | -0.33 | 0.13 | -0.75 | 5 | x
O=S(=O)(Nc1cc(C(F)(F)F)ccc1N1CCOCC1)c1ccc2ccccc2c1 | -2 | x | x | x | x | 7
CSc1cccc(NC(=O)/C=C/c2cccc(Cl)c2)c1 | 0 | x | -0.26 | x | x | 6
Cc1sc2nc(SCC(=O)NCc3ccco3)n(-c3ccccc3)c(=O)c2c1C | 0 | -0.55 | -2.1 | -0.11 | 0 | 20
CC(C)Nc1ccc(C(CC(N)=O)NC(=O)Cc2ccc(Br)cc2)cc1[N+](=O)[O-] (stereo not given) | x | 0.14 | x | -0.65 | x | x
O=C(COc1ccccc1)Nc1nnc(-c2ccccc2)o1 | 0 | 0.049 | x | -0.73 | 7 | 18
CN(CC(=O)Nc1cccc(F)c1)C(=O)CCCc1cccs1 | -16 | x | x | x | x | 27
CCc1sc(N(C(=O)Cc2ccccc2)c2ccc(F)cc2)nc1-c1ccccc1 | -1 | -0.55 | -0.17 | -5.3* | 15 | 5
O=C(CCc1ccc(S(=O)(=O)NC2CCCCC2)cc1)Nc1ccccc1 | -1 | -0.56 | 0.7 | -0.011 | 4 | 21
O=C(c1ccc(Cl)cc1)C1C2C(=O)N(c3ccccc3)C(=O)C2C2CCCN21 (stereo not given) | -1 | -2.2 | -0.24 | -6.9* | 58* | 17
CC(C)(C)Cc1nnc(NS(C)(=O)=O)s1 | x | -0.69 | 0.64 | 0.19 | 3 | x
O=C(OCc1ccc(Cl)cc1Cl)c1cccnc1Cl | x | -8.6* | -0.11 | -0.69 | 13 | 12
CC(C)(C)c1csc(NC(=O)c2ccc(Cl)s2)n1 | 3 | -2.6* | -3* | -1.2 | 13 | 3
CCCCOC(=O)Nc1nnc(CCc2ccccc2)s1 | 0 | 0.51 | -0.82 | -0.5 | 15 | 51*
COCCNC(=O)C1CCC(Cn2c(=S)[nH]c3ccccc3c2=O)CC1 (stereo not given) | -3 | -7.6* | 0.98 | 0.85 | 2 | 7
O=[N+]([O-])c1ccc(C2CCCC/C2=N/OCc2ccccc2F)c([N+](=O)[O-])c1 (stereo not given) | x | -0.54 | -0.73 | -6.5* | 14 | 32
COc1ccccc1-c1nnc(SCC(=O)NC2CCS(=O)(=O)C2)n1CCc1ccccc1 (stereo not given) | -2 | x | x | x | x | 59*
Cc1ccc(-c2noc(CCC(=O)Nc3cccc(C#N)c3)n2)cc1 | 0 | -0.38 | 0.03 | -4.2* | 18 | 15
COC(=O)Cc1ccc(NC(=S)N2CCN(c3cccc(O)c3)CC2)cc1 | x | x | x | x | x | 24
COc1ccc(N(CC(=O)Nc2cccc(SC)c2)S(C)(=O)=O)cc1Cl | 0 | 0.72 | -1.9 | -5.9* | 7 | 4
CCc1ccc(NC(=O)CSc2nc3cc(C(=O)OC)ccc3c(=O)n2CC2CCCO2)cc1 (stereo not given) | 3 | 0.096 | -0.88 | -0.12 | 1 | 4
Cc1ccc(N2C(=O)/C(=C\c3ccc(C(C)C)cc3)N=C2SC2CCOC2=O)cc1 (stereo not given) | -7 | x | x | x | x | 28
c1ccc(-c2ccccc2-c2nc(-c3cccnc3)no2)cc1 | -3 | 0.8 | -2.1 | -5* | 13 | 15
COCCNC(=O)C1c2ccccc2C(=O)N(CCOC)C1c1ccc(F)cc1 (stereo not given) | 0 | -7.6* | 0.33 | 0.53 | -2 | 25
CCOc1cc(C(=O)NCCCn2ccnc2)cc(OCC)c1OCC | x | x | x | x | x | 7

Screens from PubChem BioAssay.
